In ChEMBL document CHEMBL1165887, “Structure-activity relationships of monomeric C2-aryl pyrrolo[2,1-c][1,4]benzodiazepine (PBD) antitumor agents” (J Med Chem, 2010):

Assays:
K562 = assay: Cytotoxicity against human K562 cells after 96 hrs by alamar blue assay; format: functional, cell-based; conditions: K562, 96 h
Method in brief: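 K562 cells kept in RPMI with 10% fetal calf serum and 2 mM glutamine, seeded at 10⁴ cells/mL. Compounds serially diluted in DMSO and added in triplicate; exposure 96 h at 37 °C, 5% CO₂. Alamar Blue (1 μM final) then added for a further 4 h; read by fluorescence emission at 580-620 nm.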

Calf thymus DNA [1] = assay: Binding affinity to calf thymus DNA assessed as change in melting temperature after 4 hrs; format: nucleic-acid assay; conditions: Bos taurus
Method in brief: (§1)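 Calf thymus DNA at a fixed 100 μM (DNAp, 50 μM bp) in pH 7.00 buffer of 10 mM NaH₂PO₄/Na₂HPO₄ and 1 mM Na₂EDTA, 1:5 ligand/DNAp ratio, DMSO ≤0.3% v/v. Mixture kept at 37 °C for the stated time, then melted while absorbance at 260 nm was monitored. Tm taken at the midpoint of the normalized profile; ΔTm = Tm(DNA+ligand) − Tm(DNA), corrected for DMSO; mean of at least three runs.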

[2] = Growth inhibition of human NCI60 cells after 48 hrs by SRB assay; format: functional; conditions: NCI60, 48 h; for CC50: read-out: LC50 (the source's name)
Calf thymus DNA [3] = assay: Binding affinity to calf thymus DNA assessed as change in melting temperature after 18 hrs; format: nucleic-acid assay; conditions: Bos taurus; method in brief: as §1

| Compound | IC50 (K562) | ΔTm (Calf thymus DNA [1]) | GI50 [2] | TGI [2] | CC50 [2] | ΔTm (Calf thymus DNA [3]) |
| --- | --- | --- | --- | --- | --- | --- |
| COc1cc2c(cc1OC)C(=O)N1C=C(c3ccc(N)cc3)C[C@H]1C=N2 | 0.014 µM | 6.2 °C | 0.002 µM | 0.03 µM | 4.79 µM | 6.5 °C |
| COc1cc2c(cc1OC)C(=O)N1C=C(c3cnc4ccccc4c3)C[C@H]1C=N2 | 0.0089 µM | 18.1 °C | 0.0001 µM | 0.001 µM | 0.18 µM | 18.2 °C |
| COc1cc2c(cc1OC)C(=O)N1C=C(c3ccc(C(F)(F)F)cc3)C[C@H]1C=N2 | 0.0243 µM | 11.7 °C | 0.004 µM | 0.03 µM | 1.66 µM | 11.9 °C |
| COc1cc2c(cc1OC)C(=O)N1C=C(c3ccccc3C)C[C@H]1C=N2 | 0.0093 µM | 6.8 °C | 0.012 µM | 0.25 µM | 10.7 µM | 6.9 °C |
| COc1cc2c(cc1OC)C(=O)N1C=C(c3ccc4c(c3)OCO4)C[C@H]1C=N2 | 0.00047 µM | 10.3 °C | 0.002 µM | 0.03 µM | 3.63 µM | 10.3 °C |
| COc1ccc(C2=CN3C(=O)c4cc(OC)c(OC)cc4N=C[C@@H]3C2)cc1 | 0.0049 µM | 10.5 °C | 0.001 µM | 0.15 µM | 0.91 µM | 10.6 °C |
| COc1cc2c(cc1OC)C(=O)N1C=C(c3ccc(C)cc3)C[C@H]1C=N2 | 0.00028 µM | 9.8 °C | 0.002 µM | 0.18 µM | 8.9 µM | 10.1 °C |
| COc1cc2c(cc1OC)C(=O)N1C=C(c3ccc(C#N)cc3)C[C@H]1C=N2 | 0.0198 µM | 10.9 °C | 0.003 µM | 0.15 µM | 7.41 µM | 11 °C |
| COc1cc2c(cc1OC)C(=O)N1C=C(c3ccc(Oc4ccccc4)cc3)C[C@H]1C=N2 | 0.0511 µM | 11.9 °C | 0.003 µM | 0.03 µM | 1.26 µM | 12.1 °C |
| COc1cc2c(cc1OC)C(=O)N1C=C(c3ccccc3)C[C@H]1C=N2 | 0.0025 µM | 10.6 °C | 0.002 µM | 0.04 µM | 5.13 µM | 10.8 °C |
| COc1cc2c(cc1OC)C(=O)N1C=C(c3ccc(-c4ccccc4)cc3)C[C@H]1C=N2 | 0.0196 µM | 8.1 °C | 0.008 µM | 0.09 µM | 3.63 µM | 8.4 °C |
| COc1cc2c(cc1OC)C(=O)N1C=C(c3ccc(NC(C)=O)cc3)C[C@H]1C=N2 | 0.0297 µM |  | 0.006 µM | 0.2 µM | 11.5 µM |  |
| COc1cc2c(cc1OC)C(=O)N1C=C(c3ccc(OCCCN(C)C)cn3)C[C@H]1C=N2 | 0.0094 µM |  | 0.004 µM | 0.06 µM | 4.07 µM |  |
| COc1cc2c(cc1OC)C(=O)N1C=C(c3ccc4ccccc4c3)C[C@H]1C=N2 | 0.0454 µM | 15.4 °C | 0.0006 µM | 0.015 µM | 0.4 µM | 15.7 °C |
| COc1cc2c(cc1OC)C(=O)N1C=C(c3cc4ccccc4s3)C[C@H]1C=N2 | 0.0267 µM |  | 0.005 µM | 0.09 µM | 0.54 µM |  |
| COc1cc2c(cc1OC)C(=O)N1C=C(c3ccc(N(C)C)cc3)C[C@H]1C=N2 | 0.0321 µM | 7.6 °C | 0.003 µM | 0.04 µM | 3.23 µM | 8 °C |
| COc1cc2c(cc1OC)C(=O)N1C=C(c3ccc(C(=O)NCCCN(C)C)cc3)C[C@H]1C=N2 | 0.165 µM |  | 0.058 µM | 0.83 µM | 35.5 µM |  |
| COc1cc2c(cc1OC)C(=O)N1C=C(c3ccc4ccc5cccc6ccc3c4c56)C[C@H]1C=N2 | 0.0862 µM |  | 0.398 µM | 1.44 µM | 10.7 µM |  |
| COc1cc2c(cc1OC)C(=O)N1C=C(c3cccc(C(=O)NCCCN(C)C)c3)C[C@H]1C=N2 | 0.273 µM |  | 0.102 µM | 0.85 µM | 14.1 µM |  |
| COc1cc2c(cc1OC)C(=O)N1C=C(c3cccc(N)c3)C[C@H]1C=N2 | 0.0595 µM |  | 0.004 µM | 0.05 µM | 5.89 µM |  |
| COc1cc2c(cc1OC)C(=O)N1C=C(/C=C/c3ccc(Cl)cc3)C[C@H]1C=N2 | 0.0154 µM |  | 0.005 µM | 0.02 µM | 1 µM |  |
| CO[C@H]1Nc2c(ccc(C)c2O)C(=O)N2C=C(/C=C/C(N)=O)C[C@@H]12 [ANTHRAMYCIN METHYL ETHER] | 0.008 µM | 11.2 °C | 0.013 µM | 1.58 µM | 24.5 µM | 13 °C |

| Compound | IC50 (K562) | ΔTm (Calf thymus DNA [1]) | GI50 [2] | TGI [2] | CC50 [2] | ΔTm (Calf thymus DNA [3]) |
| --- | --- | --- | --- | --- | --- | --- |
| COc1cc2c(cc1OC)C(=O)N1C=C(c3ccc(SC)cc3)C[C@H]1C=N2 | 0.019 µM | 10.5 °C | 0.005 µM | 0.02 µM | 1.44 µM | 10.7 °C |
| C/C=C/C1=CN2C(=O)c3cc(O[C@@H]4O[C@@H](C)[C@H](NC)[C@@](C)(O)[C@H]4O)c(C)c(O)c3N[C@H](O)[C@@H]2C1 [SIBIROMYCIN] | 0.0014 µM | 16 °C | 0.033 µM | 0.85 µM | 16.7 µM | 16.3 °C |
| COc1cc2c(cc1OC)C(=O)N1C=C(c3ccc4[nH]ccc4c3)C[C@H]1C=N2 | 0.0126 µM |  | 0.005 µM | 0.04 µM | 7.08 µM |  |
| COc1cc2c(cc1OC)C(=O)N1C=C(c3ccc(Cl)cc3)C[C@H]1C=N2 | 0.0313 µM | 9.9 °C | 0.002 µM | 0.07 µM | 4.47 µM | 10.2 °C |
| COc1cc2c(cc1OC)C(=O)N1C=C(c3ccc(C(=O)O)cc3)C[C@H]1C=N2 | > 1 µM |  | 13.2 µM | 23.4 µM | 25.1 µM |  |
| COc1cc2c(cc1OC)C(=O)N1C=C(c3ccc(C(C)C)cc3)C[C@H]1C=N2 | 0.115 µM | 6.7 °C | 0.004 µM | 0.06 µM | 4.46 µM | 6.9 °C |
| COc1cc2c(cc1OC)C(=O)N1C=C(c3ccc(F)cc3)C[C@H]1[C@H](S(=O)(=O)O)N2 | 0.0163 µM |  | 0.005 µM | 0.04 µM | 0.0016 µM |  |
| COc1cc2c(cc1OC)C(=O)N1C=C(c3c(C)cccc3C)C[C@H]1C=N2 | > 1 µM | 0.5 °C | 0.851 µM | 3.46 µM | 20.9 µM | 0.5 °C |
| COc1cc2c(cc1OC)C(=O)N1C=C(/C=C/c3ccc(C(F)(F)F)cc3)C[C@H]1C=N2 | 0.0312 µM |  | 0.003 µM | 0.02 µM | 1.1 µM |  |
| COc1cccc(C2=CN3C(=O)c4cc(OC)c(OC)cc4N=C[C@@H]3C2)c1 | 0.00045 µM | 10.1 °C | 0.011 µM | 0.06 µM | 4.07 µM | 10.2 °C |
| COc1cc2c(cc1OC)C(=O)N1C=C(c3ccc(C(C)(C)C)cc3)C[C@H]1C=N2 | 0.0478 µM | 9 °C | 0.002 µM | 0.05 µM | 1.94 µM | 9.2 °C |
| COc1cc2c(cc1OC)C(=O)N1C=C(c3cccs3)C[C@H]1C=N2 | 0.0011 µM | 12.7 °C | 0.01 µM | 0.15 µM | 0.74 µM | 13 °C |
| COc1cc2c(cc1OC)C(=O)N1C=C(c3ccccc3)C[C@H]1[C@H](S(=O)(=O)O)N2 | 0.0165 µM |  | 0.054 µM | 0.43 µM | 0.0025 µM |  |
| COc1cc2c(cc1OC)C(=O)N1C=CC[C@H]1C=N2 | 0.0144 µM |  | 1.35 µM | 8.13 µM | 60.2 µM |  |
| CCc1ccc(C2=CN3C(=O)c4cc(OC)c(OC)cc4N=C[C@@H]3C2)cc1 | 0.0795 µM | 9.4 °C | 0.001 µM | 0.07 µM | 4.17 µM | 9.7 °C |
| COc1cc2c(cc1OC)C(=O)N1C=C(c3cccc(C(=O)NCCN(C)C)c3)C[C@H]1C=N2 | 0.119 µM |  | 0.027 µM | 1.86 µM | 10.5 µM |  |
| COc1cc2c(cc1OC)C(=O)N1C=C(c3cccc4c3Sc3ccccc3S4)C[C@H]1C=N2 | > 1 µM |  | 0.501 µM | 1.74 µM | 8.91 µM |  |
| COc1cc2c(cc1OC)C(=O)N1C=C(c3ccc(C=O)cc3)C[C@H]1C=N2 | 0.0263 µM | 10.6 °C | 0.009 µM | 0.16 µM | 15.1 µM | 10.8 °C |
| COc1cc2c(cc1OC)C(=O)N1C=C(c3ccc(C(N)=O)cc3)C[C@H]1C=N2 | 0.0156 µM |  | 0.009 µM | 0.46 µM | 13.8 µM |  |
| COc1cc2c(cc1OC)C(=O)N1C=C(c3ccc(F)cc3)C[C@H]1C=N2 | 0.0016 µM | 10.4 °C | 0.002 µM | 0.12 µM | 11.2 µM | 10.6 °C |
| C=Cc1ccc(C2=CN3C(=O)c4cc(OC)c(OC)cc4N=C[C@@H]3C2)cc1 | 0.069 µM | 9 °C | 0.005 µM | 0.01 µM | 0.62 µM | 9.2 °C |
| COc1cc2c(cc1OC)C(=O)N1C=C(c3cccc4c3sc3ccccc34)C[C@H]1C=N2 | 0.163 µM |  | 0.025 µM | 0.22 µM | 5.37 µM |  |
